Results published in ChEMBL document CHEMBL1221279, “Synthesis, biological evaluation, and structure-activity relationship study of novel cytotoxic aza-caffeic acid derivatives” (Bioorg Med Chem, 2010).

System: not listed separately
Assay: Cytotoxicity against human Bel7404 cells after 72 hrs by MTT assay
Format: functional, cell-based
Conditions: BEL-7404, 72 h
In short: (§1)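 Cells grown in MEM with 10% fetal calf serum, penicillin and streptomycin at 37 °C, 5% CO2. Exponentially growing cells seeded in quadruplicate at 5 × 10³ per well and left 24 h before compounds (DMSO stocks) were added. After 72 h exposure, MTT added for 4 h at 37 °C, formazan dissolved in DMSO, read at 570 nm. IC50 read graphically from dose–response curves.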

Compound	IC50 [µM]
Cc1ccc(NC(=O)COC(=O)/C=C/c2ccc(O)c(O)c2)cc1	> 200
COCOc1ccc(/C=C/C(=O)NCCc2c[nH]c3ccccc23)cc1OCOC	> 200
COCOc1cc(/C=C/C(=O)OCC(=O)Nc2ccc(OC)cc2)ccc1OCc1ccccc1	133
COc1ccc(NC(=O)COC(=O)/C=C/c2ccc(O)c(O)c2)cc1	> 200
O=C(/C=C/c1ccc(O)c(O)c1)OCCc1ccccc1 [CAFFEIC ACID PHENETHYL ESTER]	14.5
O=C(/C=C/c1ccc(O)c(O)c1)NCCc1c[nH]c2ccccc12	> 200
COc1ccc(NC(=O)COC(=O)/C=C/c2cc(OC)c(OCc3ccc(Cl)c(Cl)c3)c(OC)c2)cc1	97.8
COc1ccc(/C=C/C(=O)OCC(=O)Nc2ccccc2)cc1OC	> 200
CCCCCNC(=O)COC(=O)/C=C/c1ccc(O)c(O)c1	> 200
COCOc1cc(/C=C/C(=O)OCC(=O)Nc2ccc(Cl)cc2)ccc1OCc1ccccc1	> 200
O=C(COC(=O)/C=C/c1ccc(O)c(O)c1)Nc1ccccc1	> 200

System: HL-60
Assay: Cytotoxicity against human HL60 cells after 72 hrs by MTT assay
Format: functional, cell-based
Conditions: HL-60, 72 h
In short: as §1

Compound	IC50 [µM]
Cc1ccc(NC(=O)COC(=O)/C=C/c2ccc(O)c(O)c2)cc1	92.6
COCOc1ccc(/C=C/C(=O)NCCc2c[nH]c3ccccc23)cc1OCOC	> 200
COCOc1cc(/C=C/C(=O)OCC(=O)Nc2ccc(OC)cc2)ccc1OCc1ccccc1	> 200
COc1ccc(NC(=O)COC(=O)/C=C/c2ccc(O)c(O)c2)cc1	72.1
O=C(/C=C/c1ccc(O)c(O)c1)OCCc1ccccc1 [CAFFEIC ACID PHENETHYL ESTER]	9.8
O=C(/C=C/c1ccc(O)c(O)c1)NCCc1c[nH]c2ccccc12	124
COc1ccc(NC(=O)COC(=O)/C=C/c2cc(OC)c(OCc3ccc(Cl)c(Cl)c3)c(OC)c2)cc1	> 200
COc1ccc(/C=C/C(=O)OCC(=O)Nc2ccccc2)cc1OC	46.4
CCCCCNC(=O)COC(=O)/C=C/c1ccc(O)c(O)c1	97.4
COCOc1cc(/C=C/C(=O)OCC(=O)Nc2ccc(Cl)cc2)ccc1OCc1ccccc1	> 200
O=C(COC(=O)/C=C/c1ccc(O)c(O)c1)Nc1ccccc1	30.3

System: HeLa
Assay: Cytotoxicity against human HeLa cells after 72 hrs by MTT assay
Format: functional, cell-based
Conditions: not given
In short: as §1

Compound	IC50 [µM]
Cc1ccc(NC(=O)COC(=O)/C=C/c2ccc(O)c(O)c2)cc1	> 200
COCOc1ccc(/C=C/C(=O)NCCc2c[nH]c3ccccc23)cc1OCOC	> 200
COCOc1cc(/C=C/C(=O)OCC(=O)Nc2ccc(OC)cc2)ccc1OCc1ccccc1	155
COc1ccc(NC(=O)COC(=O)/C=C/c2ccc(O)c(O)c2)cc1	> 200
O=C(/C=C/c1ccc(O)c(O)c1)OCCc1ccccc1 [CAFFEIC ACID PHENETHYL ESTER]	8.8
O=C(/C=C/c1ccc(O)c(O)c1)NCCc1c[nH]c2ccccc12	2.7
COc1ccc(NC(=O)COC(=O)/C=C/c2cc(OC)c(OCc3ccc(Cl)c(Cl)c3)c(OC)c2)cc1	> 200
COc1ccc(/C=C/C(=O)OCC(=O)Nc2ccccc2)cc1OC	193
CCCCCNC(=O)COC(=O)/C=C/c1ccc(O)c(O)c1	187
COCOc1cc(/C=C/C(=O)OCC(=O)Nc2ccc(Cl)cc2)ccc1OCc1ccccc1	> 200
O=C(COC(=O)/C=C/c1ccc(O)c(O)c1)Nc1ccccc1	> 200

System: CNE
Assay: Cytotoxicity against human CNE cells after 72 hrs by MTT assay
Format: functional, cell-based
Conditions: not given
In short: as §1

Compound	IC50 [µM]
Cc1ccc(NC(=O)COC(=O)/C=C/c2ccc(O)c(O)c2)cc1	> 200
COCOc1ccc(/C=C/C(=O)NCCc2c[nH]c3ccccc23)cc1OCOC	> 200
COCOc1cc(/C=C/C(=O)OCC(=O)Nc2ccc(OC)cc2)ccc1OCc1ccccc1	> 200
COc1ccc(NC(=O)COC(=O)/C=C/c2ccc(O)c(O)c2)cc1	> 200
O=C(/C=C/c1ccc(O)c(O)c1)OCCc1ccccc1 [CAFFEIC ACID PHENETHYL ESTER]	54
O=C(/C=C/c1ccc(O)c(O)c1)NCCc1c[nH]c2ccccc12	> 200
COc1ccc(NC(=O)COC(=O)/C=C/c2cc(OC)c(OCc3ccc(Cl)c(Cl)c3)c(OC)c2)cc1	> 200
COc1ccc(/C=C/C(=O)OCC(=O)Nc2ccccc2)cc1OC	> 200
CCCCCNC(=O)COC(=O)/C=C/c1ccc(O)c(O)c1	170
COCOc1cc(/C=C/C(=O)OCC(=O)Nc2ccc(Cl)cc2)ccc1OCc1ccccc1	> 200
O=C(COC(=O)/C=C/c1ccc(O)c(O)c1)Nc1ccccc1	> 200

System: PC-3
Assay: Cytotoxicity against human PC3 cells after 72 hrs by MTT assay
Format: functional, cell-based
Conditions: PC-3, 72 h
In short: as §1

Compound	IC50 [µM]
Cc1ccc(NC(=O)COC(=O)/C=C/c2ccc(O)c(O)c2)cc1	> 200
COCOc1ccc(/C=C/C(=O)NCCc2c[nH]c3ccccc23)cc1OCOC	157
COCOc1cc(/C=C/C(=O)OCC(=O)Nc2ccc(OC)cc2)ccc1OCc1ccccc1	> 200
COc1ccc(NC(=O)COC(=O)/C=C/c2ccc(O)c(O)c2)cc1	172
O=C(/C=C/c1ccc(O)c(O)c1)OCCc1ccccc1 [CAFFEIC ACID PHENETHYL ESTER]	91
O=C(/C=C/c1ccc(O)c(O)c1)NCCc1c[nH]c2ccccc12	> 200
COc1ccc(NC(=O)COC(=O)/C=C/c2cc(OC)c(OCc3ccc(Cl)c(Cl)c3)c(OC)c2)cc1	> 200
COc1ccc(/C=C/C(=O)OCC(=O)Nc2ccccc2)cc1OC	> 200
CCCCCNC(=O)COC(=O)/C=C/c1ccc(O)c(O)c1	155
COCOc1cc(/C=C/C(=O)OCC(=O)Nc2ccc(Cl)cc2)ccc1OCc1ccccc1	> 200
O=C(COC(=O)/C=C/c1ccc(O)c(O)c1)Nc1ccccc1	> 200

System: K562
Assay: Cytotoxicity against human K562 cells after 72 hrs by MTT assay
Format: functional, cell-based
Conditions: K562, 72 h
In short: as §1

Compound	IC50 [µM]
Cc1ccc(NC(=O)COC(=O)/C=C/c2ccc(O)c(O)c2)cc1	> 200
COCOc1ccc(/C=C/C(=O)NCCc2c[nH]c3ccccc23)cc1OCOC	195
COCOc1cc(/C=C/C(=O)OCC(=O)Nc2ccc(OC)cc2)ccc1OCc1ccccc1	> 200
COc1ccc(NC(=O)COC(=O)/C=C/c2ccc(O)c(O)c2)cc1	79.1
O=C(/C=C/c1ccc(O)c(O)c1)OCCc1ccccc1 [CAFFEIC ACID PHENETHYL ESTER]	46
O=C(/C=C/c1ccc(O)c(O)c1)NCCc1c[nH]c2ccccc12	> 200
COc1ccc(NC(=O)COC(=O)/C=C/c2cc(OC)c(OCc3ccc(Cl)c(Cl)c3)c(OC)c2)cc1	> 200
COc1ccc(/C=C/C(=O)OCC(=O)Nc2ccccc2)cc1OC	> 200
CCCCCNC(=O)COC(=O)/C=C/c1ccc(O)c(O)c1	121
COCOc1cc(/C=C/C(=O)OCC(=O)Nc2ccc(Cl)cc2)ccc1OCc1ccccc1	> 200
O=C(COC(=O)/C=C/c1ccc(O)c(O)c1)Nc1ccccc1	> 200

System: not listed separately
Assay: Cytotoxicity against human ECA109 cells after 72 hrs by MTT assay
Format: functional, cell-based
Conditions: ECa-109, 72 h
In short: as §1

Compound	IC50 [µM]
Cc1ccc(NC(=O)COC(=O)/C=C/c2ccc(O)c(O)c2)cc1	> 200
COCOc1ccc(/C=C/C(=O)NCCc2c[nH]c3ccccc23)cc1OCOC	154
COCOc1cc(/C=C/C(=O)OCC(=O)Nc2ccc(OC)cc2)ccc1OCc1ccccc1	> 200
COc1ccc(NC(=O)COC(=O)/C=C/c2ccc(O)c(O)c2)cc1	190
O=C(/C=C/c1ccc(O)c(O)c1)OCCc1ccccc1 [CAFFEIC ACID PHENETHYL ESTER]	42.6
O=C(/C=C/c1ccc(O)c(O)c1)NCCc1c[nH]c2ccccc12	> 200
COc1ccc(NC(=O)COC(=O)/C=C/c2cc(OC)c(OCc3ccc(Cl)c(Cl)c3)c(OC)c2)cc1	> 200
COc1ccc(/C=C/C(=O)OCC(=O)Nc2ccccc2)cc1OC	> 200
CCCCCNC(=O)COC(=O)/C=C/c1ccc(O)c(O)c1	131
COCOc1cc(/C=C/C(=O)OCC(=O)Nc2ccc(Cl)cc2)ccc1OCc1ccccc1	> 200
O=C(COC(=O)/C=C/c1ccc(O)c(O)c1)Nc1ccccc1	> 200

System: not listed separately
Assay: Cytotoxicity against human LS 174T cells after 72 hrs by MTT assay
Format: functional, cell-based
Conditions: LS174T
In short: as §1

Compound	IC50 [µM]
Cc1ccc(NC(=O)COC(=O)/C=C/c2ccc(O)c(O)c2)cc1	145
COCOc1ccc(/C=C/C(=O)NCCc2c[nH]c3ccccc23)cc1OCOC	165
COCOc1cc(/C=C/C(=O)OCC(=O)Nc2ccc(OC)cc2)ccc1OCc1ccccc1	> 200
COc1ccc(NC(=O)COC(=O)/C=C/c2ccc(O)c(O)c2)cc1	124
O=C(/C=C/c1ccc(O)c(O)c1)OCCc1ccccc1 [CAFFEIC ACID PHENETHYL ESTER]	9.9
O=C(/C=C/c1ccc(O)c(O)c1)NCCc1c[nH]c2ccccc12	8.4
COc1ccc(NC(=O)COC(=O)/C=C/c2cc(OC)c(OCc3ccc(Cl)c(Cl)c3)c(OC)c2)cc1	> 200
COc1ccc(/C=C/C(=O)OCC(=O)Nc2ccccc2)cc1OC	> 200
CCCCCNC(=O)COC(=O)/C=C/c1ccc(O)c(O)c1	69.4
COCOc1cc(/C=C/C(=O)OCC(=O)Nc2ccc(Cl)cc2)ccc1OCc1ccccc1	> 200
O=C(COC(=O)/C=C/c1ccc(O)c(O)c1)Nc1ccccc1	117

System: KB
Assay: Cytotoxicity against human KB cells after 72 hrs by MTT assay
Format: functional, cell-based
Conditions: not given
In short: as §1

Compound	IC50 [µM]
COCOc1ccc(/C=C/C(=O)NCCc2c[nH]c3ccccc23)cc1OCOC	> 200
O=C(/C=C/c1ccc(O)c(O)c1)OCCc1ccccc1 [CAFFEIC ACID PHENETHYL ESTER]	45.2
O=C(/C=C/c1ccc(O)c(O)c1)NCCc1c[nH]c2ccccc12	85.7

System: A549
Assay: Cytotoxicity against human A549 cells after 72 hrs by MTT assay
Format: functional, cell-based
Conditions: A549, 72 h
In short: as §1

Compound	IC50 [µM]
COCOc1ccc(/C=C/C(=O)NCCc2c[nH]c3ccccc23)cc1OCOC	> 200
O=C(/C=C/c1ccc(O)c(O)c1)OCCc1ccccc1 [CAFFEIC ACID PHENETHYL ESTER]	26.8
O=C(/C=C/c1ccc(O)c(O)c1)NCCc1c[nH]c2ccccc12	> 200

System: BGC-823
Assay: Cytotoxicity against human BGC823 cells after 72 hrs by MTT assay
Format: functional, cell-based
Conditions: BGC-823, 72 h
In short: as §1

Compound	IC50 [µM]
COCOc1ccc(/C=C/C(=O)NCCc2c[nH]c3ccccc23)cc1OCOC	143
O=C(/C=C/c1ccc(O)c(O)c1)OCCc1ccccc1 [CAFFEIC ACID PHENETHYL ESTER]	19.3
O=C(/C=C/c1ccc(O)c(O)c1)NCCc1c[nH]c2ccccc12	> 200

System: not listed separately
Assay: Cytotoxicity against human HO8910 cells after 72 hrs by MTT assay
Format: functional, cell-based
Conditions: HO-8910, 72 h
In short: as §1

Compound	IC50 [µM]
COCOc1ccc(/C=C/C(=O)NCCc2c[nH]c3ccccc23)cc1OCOC	> 200
O=C(/C=C/c1ccc(O)c(O)c1)OCCc1ccccc1 [CAFFEIC ACID PHENETHYL ESTER]	25.5
O=C(/C=C/c1ccc(O)c(O)c1)NCCc1c[nH]c2ccccc12	> 200
